Screening data (PubChem BioAssay)
RGS4 inh – inhibitors of human RGS4. P49798. HEK293 M3R/RGS4 inducible, Fluo-4 calcium flux; hits give high values; triggered by carbachol at its EC20. B-score at 10 µM. hit rate 0.45% among 310,000;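 active = B-score, a plate-corrected calcium signal, over three deviations above library mean, with baseline fluorescence within five deviations of library mean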;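 also: RGS4 expression induced by doxycycline in cells with stable M3 receptor; B-score is computed from the integrated fluorescence ratio over baseline after carbachol; higher B-score means a larger calcium signal and so more RGS4 inhibition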
Target sequence (P49798 whole entry, looked up): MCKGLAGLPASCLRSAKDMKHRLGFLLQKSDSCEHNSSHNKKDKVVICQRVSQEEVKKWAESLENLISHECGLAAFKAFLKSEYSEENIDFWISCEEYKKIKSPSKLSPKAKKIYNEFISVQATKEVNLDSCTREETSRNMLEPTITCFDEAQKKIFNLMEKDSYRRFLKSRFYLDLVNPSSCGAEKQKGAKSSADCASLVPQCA
MrgX1 antagonist – antagonists of human MrgX1 receptor | Q96LB2 | MRGX1-HEK293 calcium flux, Fluo-4, BAM8-22 antagonism; hits give low values | B-score at 10 µM | hit rate 1.3% among 310,000;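 active = calcium-response B-score plate-corrected more than 3 library SD below zero, starting fluorescence within 5 deviations, no agonist response on first addition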;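 also: peak minus trough fluorescence over baseline after final BAM8-22 challenge near maximal dose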
Target sequence (Q96LB2 whole entry, looked up): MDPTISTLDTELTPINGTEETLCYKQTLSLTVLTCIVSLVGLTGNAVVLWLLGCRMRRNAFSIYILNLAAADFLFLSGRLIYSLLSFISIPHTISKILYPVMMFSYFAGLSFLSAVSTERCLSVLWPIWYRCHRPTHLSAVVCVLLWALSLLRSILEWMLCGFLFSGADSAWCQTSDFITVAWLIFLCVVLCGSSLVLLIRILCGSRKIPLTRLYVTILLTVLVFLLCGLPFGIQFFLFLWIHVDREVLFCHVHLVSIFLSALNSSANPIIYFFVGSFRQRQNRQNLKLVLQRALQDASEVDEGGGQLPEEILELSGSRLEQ
MrgX1 allo act – allosterically activates human MrgX1 receptor signaling; B-score at 10 µM; Q96LB2; hit rate 0.63% among 310,000; MrgX1-HEK293, Fluo-4 calcium flux, FDSS; hits give high values;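 active = plate-corrected calcium response at least 3 library SD above typical, normal starting fluorescence, not activating the receptor alone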;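 also: compound read alongside a low EC10 to EC30 dose of BAM8-22 agonist; peak minus trough fluorescence over baseline measured at the second addition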
MrgX1 agonist – activates human MrgX1 receptor signaling; Q96LB2; MrgX1-HEK293 cells, Fluo-4 calcium fluorescence, agonist mode; hits give high values; B-score at 10 µM; hit rate 0.44% among 310,000; AID 588627;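 active = calcium response B-score plate-corrected fluorescence ratio at least 3 library SD, with starting fluorescence B-score inside 5 SD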
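Assay system: MrgX1-expressing HEK293 cells / Amount: fifteen thousand cells per well / Doses: test compound in the initial addition of three / Timing: cells plated overnight, dye loaded 0.5 h 37 °C, 0.5 h room temperature / Technique: kinetic calcium dye fluorescence, Fluo-4 NW / Control set: positive and negative controls per plate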
RGS4 act – RGS4 potentiation or activation; hit rate 0.92% among 310,000; HEK293 M3R/inducible RGS4, carbachol calcium flux Fluo4; hits give low values; B-score at 10 µM;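 active = B-score of the integrated calcium signal more than 4 SD below the library mean, with starting fluorescence not abnormally high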;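 also: negative B-score means reduced calcium response which marks RGS4 activation or potentiation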
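Reagent: ECmax carbachol challenge; Test system: M3R-expressing HEK293 line, RGS4 induced by doxycycline; Schedule: overnight RGS4 induction, 30 min dye load 37 °C, 20 min compound RT; Detection: calcium dye Fluo4 fluorescence; Read-out: Agonist-evoked peak-minus-minimum fluorescence over baseline, integrated ratio, B score.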
Each line names hits and unclear results; the compound was inactive in the other large screens. Sampled rows, rich in hits. Any-hit rate of the full collection: about 3.5%.

COC(=O)C1=NN(C(=O)c2ccc(Cl)cc2)C(O)(c2ccccc2)C1 (stereo not drawn)	MrgX1 agonist 38.8
Clc1ccc(-c2nnsc2SCc2ccccc2)cc1	none
O=S(=O)(Nc1ccc2c(c1)OCCO2)c1cccs1	MrgX1 antagonist -4.6
CCOC(=O)N1CCN(Cc2cc(=O)oc3cc4c(cc23)CCC4)CC1	MrgX1 agonist 33
CN(C)c1ccc(/C=N/N(CCO)C2=NS(=O)(=O)c3ccccc32)cc1	RGS4 act -7.9
Cc1ccc(S(=O)(=O)CCC(=O)c2cccc([N+](=O)[O-])c2)cc1	MrgX1 agonist 33
C[C@H](NC(CCc1ccccc1)C(=O)O)C(=O)N1CCC[C@H]1C(=O)O (stereo partly drawn)	none
COc1ccc(C(=O)CSc2nnc(CCc3ccccc3)n2-c2ccccc2)cc1	MrgX1 antagonist -6.4
N=C1S/C(=C\c2ccco2)C(=O)N1c1nccs1	MrgX1 agonist 48
CCCCn1c(NC(=O)c2ccc(F)cc2)c(C#N)c2nc3ccccc3nc21	MrgX1 agonist 53.6
CCCCOc1ccc(Br)cc1CSC(=N)N	none (no result: MrgX1 antagonist, MrgX1 allo act, MrgX1 agonist)
CC(C)c1nc2sc3c(=S)nc[nH]c3c2c2c1CCC2	none
Cc1cc(C)c2nc(C)cc(N/N=C/c3ccc(O)cc3)c2c1	RGS4 act -7.4
COc1ccc(N2C(=S)NC3N2C(=S)NC3(C)c2ccccc2)cc1 (stereo not drawn)	none
O=C(CCNC(=O)c1ccc([N+](=O)[O-])cc1)Nc1ccc(F)cc1F	none
COCCNC(=O)C(=O)NCC1OCCN1S(=O)(=O)c1cc(F)ccc1F (stereo not drawn)	none
CC1(C)CCCC2=C1CC1C(=O)N(N)C(=O)C1C2 (stereo not drawn)	none
COc1ccccc1CN(C)C(=O)c1cc(-c2cccs2)nc2ccccc12	RGS4 act -8.6
Cc1ncc(CN2CCCC(C(=O)Nc3ccc(-c4cscn4)cc3)C2)cn1 (stereo not drawn)	none
N#Cc1cc(N)ccc1Sc1ccc(Cl)cc1	RGS4 act -6.97
O=C(COC(=O)c1ccc2ccccc2c1)Nc1ncc(C(F)(F)F)cc1Cl	none
O=C(NC1CCOCC1)C1CCC(=O)N(CCc2cccc(F)c2)C1 (stereo not drawn)	none
Cc1ccc(C)c(OCC(=O)Nc2nc3ccc([N+](=O)[O-])cc3s2)c1	MrgX1 antagonist -7.25
COc1ccc(-n2c(NC(=O)c3ccco3)c(C#N)c3nc4ccccc4nc32)cc1	MrgX1 allo act 7.1
COc1ccc(C)cc1Nc1n[n+](-c2ccccc2)c(-c2ccc(N(C)C)cc2)s1	MrgX1 agonist 34
O=C(C1Cc2ccccc2CN1C(=O)c1ccccc1)N1CCN(c2ccccc2)CC1 (stereo not drawn)	none
O=C(NCCCN1CCCC1)c1ccc2c(c1)N(Cc1ccc(F)cc1)C(=O)c1ccccc1S2=O (stereo not drawn)	none
COc1ccc(CC2=CC(=O)c3ccccc3C2=O)cc1	RGS4 inh 6.2
Cc1ccc(NS(=O)(=O)c2ccc(C(=O)NCC(c3ccco3)N(C)C)cc2)cc1 (stereo not drawn)	MrgX1 antagonist -4.9
CCn1c(C)nc2cc(C(=O)NNC(=S)Nc3ccccc3)ccc21	none
O=C(O)c1ccc(N2C(=O)/C(=C/c3ccc(-c4ccc([N+](=O)[O-])cc4)o3)C=C2c2ccccc2)cc1	RGS4 act -6.96
O=C(CCC(=O)N1CCCC(Nc2ccccc2)C1)c1ccc(F)cc1 (stereo not drawn)	none
O=c1ccn([C@H]2C[C@H](O)[C@@H](CO)O2)c(=O)[nH]1	MrgX1 antagonist -6.8
COc1ccc(C(=O)N2CCN(c3ccccc3OC)CC2)cc1	none
COc1ccccc1C(=O)NCC(=O)N/N=C/c1cn[nH]c1-c1ccccc1	none
Cc1cccc(N2CCN(C(=O)c3cn(C)c(=O)c4c3c3ccccc3n4C)CC2)c1C	MrgX1 allo act 9.5
CCCCc1ccc(N=N/C(C(=O)Nc2ccccc2OC)=C(/C)O)cc1	MrgX1 antagonist -9.1
COc1cccc(C(=O)Nc2cccc(-c3ccc(N4CCOCC4)nn3)c2)c1OC	RGS4 act -7.45
O=C(c1ccc([N+](=O)[O-])cc1)N1CCSC1c1cccc(Cl)c1 (stereo not drawn)	RGS4 act -7.53
CN(C(=O)COc1ccccc1C(=O)NCCOc1ccccc1)c1ccccc1	MrgX1 antagonist -5.7, RGS4 act -9.2
CS(=O)(=O)N1CCC(Oc2cccc(C(=O)NCCCC3CCCC3)c2)CC1	none
COc1ccc(/C=C2\SC(=O)NC2=S)cc1OC	MrgX1 agonist 62.8
O=C(NC(=S)Nc1ccccc1N1CCOCC1)c1ccccc1F	none
CCCCn1c(SCC(=O)NC(C)CC)nc2ccc(N3CCOCC3)cc2c1=O (stereo not drawn)	none
CCC1CCCCN1CCCNS(=O)(=O)c1ccc2c(c1)oc(=O)n2C (stereo not drawn)	MrgX1 allo act 18
C=CCOc1cccc(C(=O)/C=C2/C(=O)Nc3ccccc32)c1	RGS4 inh 5.8
O=C(CN1C(=O)NC2(CCCC2)C1=O)N1CCN(S(=O)(=O)c2ccccc2[N+](=O)[O-])CC1	none
Cc1ccccc1CN1CCN(C(=O)CC(C)C)CC1	none
O=C(c1ccc2c3c(cccc13)CC2)C1CCCN(C(=O)c2ccc[n+]([O-])c2)C1 (stereo not drawn)	none
CN(C)c1ccc(/C=C/C(=O)c2cc(Cl)ccc2O)cc1	MrgX1 antagonist -6.8
CCN(CC)c1ccc(-c2nn3c(-c4n[nH]c5c4CCC5)nnc3s2)cc1	MrgX1 antagonist -12, RGS4 act -7.19
CC(=O)NCC(=O)N(c1c(C)n(C)n(-c2ccccc2)c1=O)C1(C(=O)NC2CCCC2)CCCCC1	MrgX1 allo act 15
Cc1ccc(C(=O)COC(=O)C2CC3CCCC(C2)C3=O)cc1[N+](=O)[O-] (stereo not drawn)	MrgX1 antagonist -5.63
CC1C2CC(C/C2=N/NC(=O)c2cccs2)C1(C)C (stereo not drawn)	MrgX1 allo act 8.7
COc1ccc(C=O)cc1Cn1cnc2c(cnn2C)c1=O	none
CC1=CC(=O)C=C(C)C1=NOS(=O)(=O)c1ccccc1	none (no result: MrgX1 antagonist, MrgX1 allo act, MrgX1 agonist)
Nc1nc2ccccc2n1CCOc1ccc(Br)cc1	none
O=C(Cc1cccs1)NNC(=S)NC(=O)c1ccccc1	MrgX1 agonist 43
